Assay results reported in ChEMBL document CHEMBL4689842, “EUbOPEN Chemogenomics Library wave 1” (2021).

Test system: Fibroblast
Assay: Multiplex assay against human fibroblast
Type: toxicity, cell-based
Outline: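 On a CQ1 microscope at 37°C and 5% CO2, live cells were imaged after compound addition. They had been stained at seeding with Hoechst33342, BioTracker Green Microtubule Cytoskeleton Dye, MitoTracker Red and Annexin V Alexa Fluor 680. CellPathfinder machine-learning gating assigned cells to Hoechst high-intensity objects or normal cells, normal cells to healthy, pyknosed or fragmented nuclei, and pyknosed cells to mitotic or apoptotic. Tubulin, mitochondrial-mass and membrane-permeability phenotypes are per cents of healthy-nucleus cells.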

[1] = 12 h, 1 µM, compound concentration 1 uM, replicate 1
[2] = 12 h, 1 µM, compound concentration 1 uM, replicate 2
[3] = 12 h, 10 µM, compound concentration 10 uM, replicate 1
[4] = 12 h, 10 µM, compound concentration 10 uM, replicate 2
[5] = 24 h, 1 µM, compound concentration 1 uM, replicate 1
[6] = 24 h, 1 µM, compound concentration 1 uM, replicate 2
[7] = 24 h, 10 µM, compound concentration 10 uM, replicate 1
[8] = 24 h, 10 µM, compound concentration 10 uM, replicate 2
[9] = 48 h, 1 µM, compound concentration 1 uM, replicate 1
[10] = 48 h, 1 µM, compound concentration 1 uM, replicate 2
[11] = 48 h, 10 µM, compound concentration 10 uM, replicate 1
[12] = 48 h, 10 µM, compound concentration 10 uM, replicate 2

For Cc1cn(-c2cc(NC(=O)c3ccc(C)c(Nc4nccc(-c5cccnc5)n4)c3)cc(C(F)(F)F)c2)cn1 [NILOTINIB], the “Population Apoptotic (%)” value [1] was 62%, the “Population Fragmented Nuclei (%)” value [1] was 36% and the “Population Healthy Nuclei (%)” value [1] was 29%. The “Population Hoechst High Intensity Objects (%)” value [1] was 8%, the “Population Membrane Permeable-Phenotype (%)” value [1] was 16% and the “Population Mitochondria Different-Phenotype (%)” value [1] was 20%. For the same molecule, the “Population Mitotic Cells (%)” value [1] was 37%, the “Population Normal (%)” value [1] was 91% and the “Population Pyknosed Nuclei (%)” value [1] was 34%. For the same molecule, the “Population Tubulin-Different-Phenotype (%)” value [1] was 83%, the “Total Cell Count” value [1] was 160 and the “Population Apoptotic (%)” value [2] was 25%. The “Population Fragmented Nuclei (%)” value [2] was 1%, the “Population Healthy Nuclei (%)” value [2] was 86% and the “Population Membrane Permeable-Phenotype (%)” value [2] was 1%. For the same molecule, the “Population Mitochondria Different-Phenotype (%)” value [2] was 18%, the “Population Mitotic Cells (%)” value [2] was 75% and the “Population Pyknosed Nuclei (%)” value [2] was 11%. For the same molecule, the “Population Tubulin-Different-Phenotype (%)” value [2] was 10%, the “Total Cell Count” value [2] was 66 and the “Population Apoptotic (%)” value [3] was 78%. For the same molecule, the “Population Fragmented Nuclei (%)” value [3] was 42%, the “Population Healthy Nuclei (%)” value [3] was 46% and the “Population Hoechst High Intensity Objects (%)” value [3] was 44%. For the same molecule, the “Population Membrane Permeable-Phenotype (%)” value [3] was 4%, the “Population Mitochondria Different-Phenotype (%)” value [3] was 0% and the “Population Mitotic Cells (%)” value [3] was 21%. The “Population Normal (%)” value [3] was 55%, the “Population Pyknosed Nuclei (%)” value [3] was 10% and the “Population Tubulin-Different-Phenotype (%)” value [3] was 2%. For the same molecule, the “Total Cell Count” value [3] was 2441, the “Population Apoptotic (%)” value [4] was 33% and the “Population Fragmented Nuclei (%)” value [4] was 18%. For the same molecule, the “Population Healthy Nuclei (%)” value [4] was 72%, the “Population Hoechst High Intensity Objects (%)” value [4] was 7% and the “Population Mitochondria Different-Phenotype (%)” value [4] was 61%. The “Population Mitotic Cells (%)” value [4] was 66%, the “Population Normal (%)” value [4] was 92% and the “Population Pyknosed Nuclei (%)” value [4] was 9%. The “Population Tubulin-Different-Phenotype (%)” value [4] was 63%, the “Total Cell Count” value [4] was 73 and the “Population Apoptotic (%)” value [5] was 56%. For the same molecule, the “Population Fragmented Nuclei (%)” value [5] was 32%, the “Population Healthy Nuclei (%)” value [5] was 29% and the “Population Hoechst High Intensity Objects (%)” value [5] was 13%. For the same molecule, the “Population Membrane Permeable-Phenotype (%)” value [5] was 17%, the “Population Mitochondria Different-Phenotype (%)” value [5] was 32% and the “Population Mitotic Cells (%)” value [5] was 43%. The “Population Normal (%)” value [5] was 86%, the “Population Pyknosed Nuclei (%)” value [5] was 38% and the “Population Tubulin-Different-Phenotype (%)” value [5] was 92%. For the same molecule, the “Total Cell Count” value [5] was 159, the “Population Apoptotic (%)” value [6] was 40% and the “Population Fragmented Nuclei (%)” value [6] was 14%. The “Population Healthy Nuclei (%)” value [6] was 79%, the “Population Hoechst High Intensity Objects (%)” value [6] was 5% and the “Population Membrane Permeable-Phenotype (%)” value [6] was 2%. For the same molecule, the “Population Mitochondria Different-Phenotype (%)” value [6] was 20%, the “Population Mitotic Cells (%)” value [6] was 60% and the “Population Normal (%)” value [6] was 94%. For the same molecule, the “Population Pyknosed Nuclei (%)” value [6] was 5%, the “Population Tubulin-Different-Phenotype (%)” value [6] was 12% and the “Total Cell Count” value [6] was 67. The “Population Apoptotic (%)” value [7] was 77%, the “Population Fragmented Nuclei (%)” value [7] was 45% and the “Population Healthy Nuclei (%)” value [7] was 45%. For the same molecule, the “Population Hoechst High Intensity Objects (%)” value [7] was 50%, the “Population Membrane Permeable-Phenotype (%)” value [7] was 3% and the “Population Mitochondria Different-Phenotype (%)” value [7] was 0%. For the same molecule, the “Population Mitotic Cells (%)” value [7] was 22%, the “Population Normal (%)” value [7] was 49% and the “Population Pyknosed Nuclei (%)” value [7] was 9%. The “Population Tubulin-Different-Phenotype (%)” value [7] was 2%, the “Total Cell Count” value [7] was 2873 and the “Population Apoptotic (%)” value [8] was 0%. The “Population Fragmented Nuclei (%)” value [8] was 12%, the “Population Healthy Nuclei (%)” value [8] was 83% and the “Population Hoechst High Intensity Objects (%)” value [8] was 2%. For the same molecule, the “Population Membrane Permeable-Phenotype (%)” value [8] was 1%, the “Population Mitochondria Different-Phenotype (%)” value [8] was 42% and the “Population Mitotic Cells (%)” value [8] was 100%. For the same molecule, the “Population Normal (%)” value [8] was 97%, the “Population Pyknosed Nuclei (%)” value [8] was 4% and the “Population Tubulin-Different-Phenotype (%)” value [8] was 30%. The “Total Cell Count” value [8] was 93, the “Population Apoptotic (%)” value [9] was 67% and the “Population Fragmented Nuclei (%)” value [9] was 32%. The “Population Healthy Nuclei (%)” value [9] was 40%, the “Population Hoechst High Intensity Objects (%)” value [9] was 16% and the “Population Membrane Permeable-Phenotype (%)” value [9] was 10%. The “Population Mitochondria Different-Phenotype (%)” value [9] was 29%, the “Population Mitotic Cells (%)” value [9] was 32% and the “Population Normal (%)” value [9] was 83%. The “Population Pyknosed Nuclei (%)” value [9] was 26%, the “Population Tubulin-Different-Phenotype (%)” value [9] was 72% and the “Total Cell Count” value [9] was 138. For the same molecule, the “Population Apoptotic (%)” value [10] was 100%, the “Population Fragmented Nuclei (%)” value [10] was 19% and the “Population Healthy Nuclei (%)” value [10] was 79%. The “Population Hoechst High Intensity Objects (%)” value [10] was 11%, the “Population Membrane Permeable-Phenotype (%)” value [10] was 5% and the “Population Mitochondria Different-Phenotype (%)” value [10] was 2%. The “Population Mitotic Cells (%)” value [10] was 0%, the “Population Normal (%)” value [10] was 89% and the “Population Pyknosed Nuclei (%)” value [10] was 1%. For the same molecule, the “Population Tubulin-Different-Phenotype (%)” value [10] was 5%, the “Total Cell Count” value [10] was 100 and the “Population Apoptotic (%)” value [11] was 47%. For the same molecule, the “Population Fragmented Nuclei (%)” value [11] was 45%, the “Population Healthy Nuclei (%)” value [11] was 43% and the “Population Hoechst High Intensity Objects (%)” value [11] was 61%. The “Population Membrane Permeable-Phenotype (%)” value [11] was 4%, the “Population Mitochondria Different-Phenotype (%)” value [11] was 0% and the “Population Mitotic Cells (%)” value [11] was 52%. The “Population Normal (%)” value [11] was 38%, the “Population Pyknosed Nuclei (%)” value [11] was 10% and the “Population Tubulin-Different-Phenotype (%)” value [11] was 2%. For the same molecule, the “Total Cell Count” value [11] was 2935, the “Population Apoptotic (%)” value [12] was 100% and the “Population Fragmented Nuclei (%)” value [12] was 28%. For the same molecule, the “Population Healthy Nuclei (%)” value [12] was 65%, the “Population Hoechst High Intensity Objects (%)” value [12] was 25% and the “Population Membrane Permeable-Phenotype (%)” value [12] was 15%. The “Population Mitochondria Different-Phenotype (%)” value [12] was 9%, the “Population Mitotic Cells (%)” value [12] was 0% and the “Population Normal (%)” value [12] was 74%. The “Population Pyknosed Nuclei (%)” value [12] was 6%, the “Population Tubulin-Different-Phenotype (%)” value [12] was 81% and the “Total Cell Count” value [12] was 66.
